One block for each molecule: values may come before it. The source made the active and inactive calls. The rule behind the calls is not given here.
Assays:
[1] = molecular target: T1, Nuclear factor erythroid 2-related factor 2 (Homo sapiens) (UniProt Q16236); test: Activation of NRF2 in HUVEC assessed as induction of HO1 expression at higher concentration measured after overnight incubation by Western blot analysis; assay type: tissue-based; conditions: filed as activator
T1 sequence (whole entry): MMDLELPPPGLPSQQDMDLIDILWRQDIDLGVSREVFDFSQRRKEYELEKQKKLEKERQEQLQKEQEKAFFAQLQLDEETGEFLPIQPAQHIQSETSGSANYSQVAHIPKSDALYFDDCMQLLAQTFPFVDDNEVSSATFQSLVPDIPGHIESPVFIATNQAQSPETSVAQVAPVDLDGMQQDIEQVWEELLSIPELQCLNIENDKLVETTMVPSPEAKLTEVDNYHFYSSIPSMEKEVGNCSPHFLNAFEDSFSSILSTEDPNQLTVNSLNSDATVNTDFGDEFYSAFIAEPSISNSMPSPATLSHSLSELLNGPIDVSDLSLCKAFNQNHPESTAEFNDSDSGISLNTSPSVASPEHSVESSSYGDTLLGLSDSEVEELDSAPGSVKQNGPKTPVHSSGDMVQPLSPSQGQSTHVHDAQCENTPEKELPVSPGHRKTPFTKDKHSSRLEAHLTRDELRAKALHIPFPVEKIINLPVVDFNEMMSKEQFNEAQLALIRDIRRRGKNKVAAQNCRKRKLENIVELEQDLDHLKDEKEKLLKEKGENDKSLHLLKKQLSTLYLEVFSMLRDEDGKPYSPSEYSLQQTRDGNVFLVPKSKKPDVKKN
How it was run: (§1)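 Primary HUVEC (from fresh umbilical cord, endothelial growth medium with 2% FBS, used at 80–90% confluence) treated with compound; VCAM-1 read-out under TNFα stimulation. Lysates in Triton/deoxycholate buffer; 15 µg protein resolved on 10% SDS-PAGE, semidry-blotted to PVDF, probed overnight at 4 °C for VCAM-1 or HO-1, visualized by ECL. Blots stripped and reprobed for β-actin as loading control.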

[2] = Redox activity of compound assessed as quenching of luminescence by horseradish peroxidase coupled luminol assay; assay type: physicochemical
How it was run: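 Peroxidase-luminol chemiluminescence: serial dilutions in water added to mix of 2.5 mM luminol, 0.9 mM p-coumaric acid and H2O2, with HRP; quenching read immediately on a plate reader. Expressed relative to compound-free control; at least three independent measurements per concentration; EC50 from concentration–response; ANOVA with LSD post-hoc.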

[3] = molecular target: T1, Nuclear factor erythroid 2-related factor 2 (Homo sapiens); test: Activation of NRF2 in HUVEC assessed as induction of HO1 expression at lower concentration measured after overnight incubation by Western blot analysis; assay type: tissue-based; how it was run: as §1
[4] = test system: HUVEC; test: Protection against cold inflicted injury in HUVEC assessed as 25 to 100 uM pretreated for 2 hrs followed by washout and subsequent incubation for 20 hrs at 4 degC by LDH assay; assay type: functional, cell-based; conditions: Homo sapiens, dose 25-100 µM
[5] = molecular target: Transient receptor potential cation channel subfamily V member 1 (Rattus norvegicus, UniProt O35433); test: (§2) Activation of rat TRPV1 transfected in HEK293 cells assessed as increase in calcium influx in presence of capsaicin by FURA-2-AM dye based fluorescence assay; assay type: cell-based
Transient receptor potential cation channel subfamily V member 1, sequence (O35433 whole entry): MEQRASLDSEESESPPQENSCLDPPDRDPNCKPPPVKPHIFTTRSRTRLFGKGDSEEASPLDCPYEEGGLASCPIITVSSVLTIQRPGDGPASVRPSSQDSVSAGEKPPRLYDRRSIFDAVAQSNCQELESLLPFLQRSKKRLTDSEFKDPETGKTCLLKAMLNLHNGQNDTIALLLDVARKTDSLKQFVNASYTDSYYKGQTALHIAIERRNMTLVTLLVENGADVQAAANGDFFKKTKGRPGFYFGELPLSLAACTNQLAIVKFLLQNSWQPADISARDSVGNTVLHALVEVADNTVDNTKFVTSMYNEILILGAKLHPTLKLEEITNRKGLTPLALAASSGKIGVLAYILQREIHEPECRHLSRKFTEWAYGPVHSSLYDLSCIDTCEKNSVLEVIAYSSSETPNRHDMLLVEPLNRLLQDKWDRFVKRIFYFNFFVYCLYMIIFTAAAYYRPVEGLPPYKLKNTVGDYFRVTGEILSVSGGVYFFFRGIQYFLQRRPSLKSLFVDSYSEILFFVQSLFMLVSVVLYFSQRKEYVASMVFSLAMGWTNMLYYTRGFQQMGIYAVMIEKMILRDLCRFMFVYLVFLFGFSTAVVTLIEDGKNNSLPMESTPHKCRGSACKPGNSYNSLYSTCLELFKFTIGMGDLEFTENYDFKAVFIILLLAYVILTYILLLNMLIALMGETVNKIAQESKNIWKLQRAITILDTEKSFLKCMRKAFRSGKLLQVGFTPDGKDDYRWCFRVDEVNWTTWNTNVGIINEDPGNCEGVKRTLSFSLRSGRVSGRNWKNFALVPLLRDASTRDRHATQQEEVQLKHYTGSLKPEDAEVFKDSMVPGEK
How it was run: (§3)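 HEK293 transiently transfected with rat TRPV1, imaged 48 h later in HEPES-buffered extracellular solution (1.8 mM CaCl2) after 1 µM FURA-2AM loading. 340/380 nm excitation ratio at 510 nm, sampled at 0.5 Hz. Compound applied at several concentrations, then 10 µM capsaicin after washout to mark transfected cells. Peak minus baseline; each coverslip one experiment, n = 3–13; two-way ANOVA.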

[6] = molecular target: Transient receptor potential cation channel subfamily V member 1 (Rattus norvegicus) (UniProt O35433); test: as §2; assay type: cell-based; conditions: filed as activator; how it was run: as §3
Transient receptor potential cation channel subfamily V member 1 (Rattus norvegicus), sequence (O35433 whole entry): as above

[7] = molecular target: T2, Catechol O-methyltransferase (Homo sapiens, UniProt P21964); test: Substrate activity at COMT (unknown origin) assessed as N-(2-Fluoro-4,5-dimethoxyphenethyl)octanamide formation in presence of cofactor SAM at 180 mins by HPLC analysis; assay type: ADME; conditions: 3 h
T2 sequence (P21964 whole entry): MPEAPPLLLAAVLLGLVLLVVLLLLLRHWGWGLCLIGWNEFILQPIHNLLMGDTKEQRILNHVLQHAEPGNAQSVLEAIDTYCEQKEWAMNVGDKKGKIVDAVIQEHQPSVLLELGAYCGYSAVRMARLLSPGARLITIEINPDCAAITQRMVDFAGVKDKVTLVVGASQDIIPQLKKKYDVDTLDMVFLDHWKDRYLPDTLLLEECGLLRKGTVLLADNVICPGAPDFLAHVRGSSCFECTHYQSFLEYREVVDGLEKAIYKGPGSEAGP
How it was run: (§4)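 COMT reaction for lipophilic substrates: Tris buffer pH 8.0 with MgCl2 and dithiothreitol, 10 µL Tween20, 300 nmol SAM, 300 nmol substrate (from 100 mM ethanol stock), 75 units COMT in 1% BSA, 37 °C for 2–4 h. Cooled on ice, centrifuged, CHCl3-extracted, residue in 1:1 MeCN/water analysed by HPLC against methylated references.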

[8] = test system: HUVEC; test: Antiinflammatory activity in HUVEC assessed as inhibition of TNFalpha-stimulated VCAM1 expression at higher concentration measured after overnight incubation by Western blot analysis; assay type: functional, cell-based; conditions: Homo sapiens; how it was run: as §1
[9] = test system: HUVEC; test: Antiinflammatory activity in HUVEC assessed as inhibition of TNFalpha-stimulated VCAM1 expression at lower concentration measured after overnight incubation by Western blot analysis; assay type: functional, cell-based; conditions: Homo sapiens; how it was run: as §1
[10] = Metabolic stability of compound in rat plasma assessed as radiochemical purity measured after 120 mins by radio-HPLC analysis; assay type: ADME, cell-free; conditions: read-out: Stabilty
How it was run: (§5)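 18F tracer in PBS/3% EtOH (100 µL) shaken with rat plasma (200 µL) at 37 °C for 120 min. Samples at 30, 60, 120 min deproteinized with equal volume acetonitrile at 0 °C; supernatant analysed by radio-TLC and radio-HPLC for radiochemical purity and recovery.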

[11] = Drug distribution in Lewis rat bladder at 4.8 to 13.2 MBq measured within 30 mins by PET imaging; assay type: ADME, tissue-based, Urinary bladder; conditions: in vivo, 0.5 h, dose 4.8-13.2 MBq
[12] = Lipophilicity, log D of compound in n-octanol and phosphate buffered saline at pH 7.5 by shake flask method; assay type: physicochemical
How it was run: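 Shake-flask partition of the 18F tracer between n-octanol and PBS at pH 7.5, following OECD guideline; n = 3.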

[13] = Drug distribution in Lewis rat bone assessed as standard uptake value at 4.8 to 13.2 MBq measured after 120 mins; assay type: ADME, tissue-based, Bone element; conditions: in vivo, 2 h, dose 4.8-13.2 MBq
[14] = Metabolic stability of compound in rat plasma assessed as compound recovery rate measured after 120 mins by radio-HPLC analysis; assay type: ADME, cell-free; conditions: read-out: Drug recovery; how it was run: as §5
[15] = Drug transport in HUVEC assessed as cell association incubated for 120 mins by HPLC analysis; assay type: ADME, tissue-based; conditions: human, 2 h, in the assay text read “by gamma counting” for “by HPLC analysis”
How it was run: (§6)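 HUVEC incubated with ~450 kBq 18F tracer per well in 1 mL medium at 37 °C, normal atmosphere, for up to 120 min. Supernatant collected, cells washed 3× with PBS, lysed and scraped for gamma counting; associated activity expressed as % of applied dose. Lysate extracts analysed by radio-HPLC; three independent experiments, mean ± SD.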

[16] = Drug distribution in Lewis rat liver assessed as standard uptake value at 4.8 to 13.2 MBq measured at 8 min by PET imaging analysis; assay type: ADME, tissue-based; conditions: in vivo, dose 4.8-13.2 MBq
[17] = Drug uptake in human HUVEC lysate extracts assessed as retention time incubated for 120 mins by HPLC analysis; assay type: ADME, subcellular; conditions: 2 h; how it was run: as §6
[18] = Drug accumulation in Lewis rat bone at 4.8 to 13.2 MBq measured after 60 mins by PET imaging analysis; assay type: ADME, tissue-based, Bone element; conditions: in vivo, 1 h, dose 4.8-13.2 MBq
[19] = Drug distribution in Lewis rat bladder assessed as standard uptake value at 4.8 to 13.2 MBq measured after 120 mins; assay type: ADME, tissue-based, Urinary bladder; conditions: in vivo, 2 h, dose 4.8-13.2 MBq
[20] = Drug distribution in Lewis rat kidney assessed as standard uptake value at 4.8 to 13.2 MBq observed between 5 to 10 mins by PET imaging analysis; assay type: ADME, tissue-based; conditions: in vivo, dose lower 4.8 MBq, time lower 5 min, dose upper 13.2 MBq, time upper 10 min
[21] = molecular target: T2, Catechol O-methyltransferase; test: Substrate activity at COMT (unknown origin) assessed as N-(4-Hydroxy-3-methoxyphenethyl)octanamide formation in presence of cofactor SAM at 180 mins by HPLC analysis; assay type: ADME; conditions: 3 h; how it was run: as §4

- Activity [1]: Active
- EC50 [2]: 32.6 µM
- Activity [3]: inactive
- EC50 [5]: 45.9 µM
- Activity [6]: Dose-dependent effect
- Drug metabolism [7]: Metabolite_Detected
SMILES: CCCCCCCC(=O)NCCc1cc(O)c(O)cc1F
- Activity [4]: Active
- Activity [8]: Active
- Activity [9]: inactive

- remaining at 2 h [10]: ≥ 98%
- Drug uptake [11]: Active
- logD [12]: 3.35
- SUV [13]: 9.8 g/mL
- remaining at 2 h [14]: 77%
- Drug transport [15]: 0.14 %ID
- SUV [16]: 21 g/mL
- Retention_time [17]: 4.07 min
- Drug uptake [18]: Active
- SUV [19]: 38.5 g/mL
- SUV [20]: 8 g/mL
SMILES: CCCCCCCC(=O)NCCc1cc(O)c(O)cc1[18F]

- Activity [1]: Active
- EC50 [2]: 12.1 µM
- Drug metabolism [21]: Metabolite_Detected
- EC50 [5]: 7.1 µM
- Activity [6]: Dose-dependent effect
SMILES: CCCCCCCC(=O)NCCc1ccc(O)c(O)c1
- Activity [4]: Active
- Activity [8]: Active
